Format in all cases: cell-based
Test [1] in a line: (§1) Inhibition of human aquaporin 4 M23 isoform expressed in Xenopus laevis oocytes. As to conditions: oocyte. The essentials: (§2)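 hAQP4b cRNA (0.1 µg/µL, 30 nL) or water (sham) injected into oocytes, kept 48 h at 18 C in MBS. Oocytes preincubated 2 h with ligand at 0.1, 1, 5, 10, 20 or 100 µM, 0.1% DMSO final, then diluted with buffer-free hypotonic solution. Swelling imaged every 60 s up to 4 min; n = 5 oocytes. Percent inhibition relative to blank and sham Pf fit sigmoidally for apparent IC50.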

Test [2] deals with Oocyte. Described as §1. The method, boiled down: as §2
The subject of test [3] is Oocyte. Put plainly: Inhibition of human aquaporin 4 M23 isoform expressed in Xenopus laevis oocytes at 20 uM. The method, boiled down: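 Oocytes injected with 30 nL hAQP4b cRNA (0.1 µg/µL) or water sham, cultured 48 h at 18 C in MBS. Exposure to 20 µM compound (0.1% DMSO) for 2 h, then hypotonic challenge by dilution with buffer-free solution of matching inhibitor/DMSO. Oocyte area imaged each 60 s for 4 min, converted to volume. Osmotic permeability-based percent inhibition versus blank and sham; single-tail ANOVA, P < 0.05.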

What is called IC50 is the concentration at which inhibition is half-maximal. A high value points to a need for much substance. One may read the inhibition as the percentage by which the read-out fell short of the control. Lower therefore signals little suppression.

As for `CC1(C)O[C@@H]2[C@@H](CO[C@@]3(COS(N)(=O)=O)OC(C)(C)O[C@@H]23)O1` [TOPIRAMATE], the IC50 in test [1] is 10 µM. This molecule also had an Imax in the test with Oocyte [2] of 75%. The inhibition with Oocyte [3] was 67%.
For `Nc1nnc(-c2cccc(Cl)c2Cl)c(N)n1` [LAMOTRIGINE], the IC50 in test [1] came to 8.1 µM. In the test with Oocyte [2], this molecule came in with an Imax of 64%. In the test on Oocyte [3], this molecule yielded an inhibition of 54%.
Molecule `NS(=O)(=O)Cc1noc2ccccc12` [ZONISAMIDE] registered an IC50 in test [1] of 3.3 µM. Further, the Imax in the test on Oocyte [2] came out at 48%. This molecule came in with an inhibition in the test on Oocyte [3] of 48%.
Take `NC(=O)N1c2ccccc2C2OC2c2ccccc21` (stereo not drawn): the inhibition in the test with Oocyte [3] was found to be 40%.
Molecule `CCCC(CCC)C(=O)O` registered an inhibition with Oocyte [3] of 40%.
`O=C1NC(=O)C(c2ccccc2)(c2ccccc2)N1` [PHENYTOIN]: it took 9.8 µM to reach half-maximal inhibition in test [1] (IC50). The Imax in the test with Oocyte [2] is 60%. In the test on Oocyte [3], this molecule gave an inhibition of 58%.
With `CC(=O)Nc1nnc(S(N)(=O)=O)s1` [ACETAZOLAMIDE], inhibition in test [1] was half-maximal at 0.86 µM (IC50). The Imax with Oocyte [2] is 86%. For the same molecule, the inhibition in the test on Oocyte [3] came out at 78%.
Consider `NC(=O)N1c2ccccc2CC(=O)c2ccccc21`, for which the inhibition in the test with Oocyte [3] was determined as 33%.

These data come from ChEMBL document CHEMBL1151775, “Inhibition of aquaporin 4 by antiepileptic drugs” (Bioorg Med Chem, 2009).
